Values joined by “and” are separate entries in the source; they are usually repeats but may differ in a detail not shown here. Equal entries are not always repeated.
What was measured:
[1] = tested on: mitochondrial permeability transition pore (PTP); experiment: Ca2+-induced mitochondrial swelling assay; assay type: biochemical; details: read-out: mitochondrial swelling EC50; isolated mouse liver mitochondria; 50 μM Ca2+
Method in brief: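 Mitochondria isolated from mouse liver take up 50 μM Ca2+ to trigger pore-dependent swelling. Swelling is followed across a range of test compound concentrations. Data are the average ± SEM of ≥ 4 experiments.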

[2] = tested on: IMM potential; experiment: Rhodamine 123 uptake counterscreen; assay type: biochemical; details: read-out: Rh123 uptake EC50, isolated mouse liver mitochondria
Method in brief: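 Isolated mouse liver mitochondria took up rhodamine 123 as a read-out of inner-membrane potential. The test compound was applied in a concentration series, and interference with Rh123 uptake was recorded. Values are the average ± SEM of ≥4 experiments.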

[3] = tested on: mitochondrial permeability transition pore (PTP); experiment: Ca2+ retention capacity; assay type: biochemical; details: isolated mouse liver mitochondria
Method in brief: (§1)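 Isolated mouse liver mitochondria from wild-type or CyPD-knockout mice were used. Ca2+ retention capacity was taken as the amount of Ca2+ needed to open the pore. Mitochondria were treated across a concentration range of test compound or solvent, and results were expressed as the compound-to-solvent CRC ratio. Values are the average ± SEM of ≥4 experiments.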

[4] = tested on: mitochondrial permeability transition pore (PTP); experiment: CRC assay in CyPD-null mouse liver mitochondria; assay type: biochemical
Method in brief: as §1

[5] = tested on: mitochondrial permeability transition pore (PTP); experiment: CRC of permeabilized HeLa cells; assay type: cell-based, human
Method in brief: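 Ca2+ retention capacity was measured in permeabilized HeLa cells, 0.8 million cells per condition. The test compound was applied across a concentration range. Results are expressed as the compound-to-solvent CRC ratio, average ± SEM of ≥4 experiments.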

[6] = aqueous solubility in 1xPBS; assay type: physicochemical
[7] = chemical stability with 5x DTT; assay type: physicochemical
[8] = aqueous stability; assay type: physicochemical
[9] = plasma protein binding, human; assay type: in vitro ADME
[10] = plasma protein binding, mouse; assay type: in vitro ADME
[11] = plasma stability, human; assay type: in vitro ADME
[12] = plasma stability, mouse; assay type: in vitro ADME
[13] = PAMPA permeability; assay type: in vitro ADME; details: Pe
[14] = BBB PAMPA permeability; assay type: in vitro ADME; details: pH 7.4
[15] = hepatic microsome stability, human; assay type: in vitro ADME; details: liver microsomes, hepatic microsome stability (% remaining after 1 h)
[16] = hepatic microsome stability, mouse; assay type: in vitro ADME; details: liver microsomes, hepatic microsome stability (% remaining after 1 h)
[17] = toxicity towards Fa2N-4 immortalized human hepatocytes; assay type: cell-based; details: human, Fa2N-4 immortalized hepatocytes
[18] = tested on: Fa2N-4 immortalized human hepatocytes; experiment: as above; assay type: cell-based
[19] = tested on: isolated mouse liver mitochondria; experiment: mitochondrial respiration in isolated mouse liver mitochondria; assay type: biochemical
Method in brief: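 Isolated mouse liver mitochondria were treated with the test compound or solvent, and respiration was measured. Results are expressed as respiratory control ratio, reflecting the capacity to generate ATP. Values are the average ± SEM of ≥4 experiments.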

[20] = tested on: HeLa cells; experiment: oxygen-consumption rate of intact HeLa cells; assay type: cell-based, human; details: ≤ 10 μM
[21] = tested on: HeLa cells; experiment: HeLa cell proliferation after 24-hour treatment; assay type: cell-based, human; details: ≤ 10 μM
Method in brief: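 HeLa cells were treated with the test compound at the indicated concentrations for 24 hours, and proliferation was then assessed. Values are the average ± SEM of ≥4 experiments.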

With O=C(Nc1ccc(CN2CCCCC2)cc1)c1cc(Cl)cc(OCc2ccccc2)c1 [Compound 4, 3-(benzyloxy)-5-chloro-N-(4-(piperidin-1-ylmethyl)phenyl)benzamide] the EC50 [1] was 0.28 ± 0.024 µM, the EC50 [2] was 24.5 ± 1.12 µM and the “CRC/CRC0 at 12.5 μM” value ([3]; 12.5 μM, compound-to-solvent CRC ratio) was 19.5 ± 1.7. For the same molecule, the “maximum CRC ratio relative to CsA-treated mitochondria” value [3] was “about 4 times”, the “increase in CRC in CyPD-null mouse liver mitochondria” value [4] was 7 fold and the “effect on CRC of permeabilized HeLa cells” value [5] was “concentration-dependent increase”. The solubility ([6]; pH 5, aqueous buffer) was 22.8 µg/mL and 52.5 µM, the solubility ([6]; pH 6.2, aqueous buffer) was 22.6 µg/mL and 52.1 µM and the solubility ([6]; pH 7.4, aqueous buffer) was 0.64 µg/mL and 1.5 µM. The “chemical stability with 5× DTT, % parent remaining after 8 h” value [7] was 91%, the “aqueous stability (1:1 PBS/acetonitrile), % parent remaining after 48 h” value [8] was 93.4% and the fraction unbound at 1 μM [9] was 0.008. It also gave a fraction unbound at 10 μM [9] of 0.008, a fraction unbound at 1 μM [10] of 0.007 and a fraction unbound at 10 μM [10] of 0.017. For the same molecule, the remaining at 3 h [11] was 39%, the remaining at 3 h [12] was 35% and the Papp ([13]; Donor pH 5.0, Acceptor pH 7.4) was 1300 ×10⁻⁶ cm/s. For the same molecule, the Papp ([13]; Donor pH 6.2, Acceptor pH 7.4) was 1340 ×10⁻⁶ cm/s, the Papp [14] was 113 ×10⁻⁶ cm/s and the remaining at 1 h ([15]; +NADPH) was 61%. It also gave a remaining at 1 h ([15]; -NADPH) of 67%, a remaining at 1 h ([16]; +NADPH) of 30% and a remaining at 1 h ([16]; -NADPH) of 74%. The CC50 [17] was 32 µM, the “selectivity, Fa2N-4 LC50 compared to mitochondrial swelling EC50” value [18] was 114 fold and the “effect on ATP synthesis” value ([19]; 5 μM) was “no effect”. For the same molecule, the “respiratory control ratios, FCCP-stimulated and oligomycin-sensitive respiration” value ([19]; ≤ 10 μM, isolated mouse liver mitochondria) was “No significant differences”, the “FCCP-stimulated and oligomycin-sensitive respiration (OCR)” value [20] was “No significant differences” and the “effect on HeLa cell proliferation” value [21] was “no effect”.

From publication PMC4948641 (ChemMedChem, 2015)
